LEDGF integ inh = blocks HIV-1 LEDGF/p75-dependent DNA integration. TR-FRET IN-LEDGF/p75 DNA integration, Eu/Cy5. inhibition, % at 3.7 µM. hit rate 0.64% among 370,000;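 active = inhibition above the screen-wide mean plus 3 SD, cut at about 13% in these data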;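 note: signal is the Cy5 over europium emission ratio at 671 and 618 nm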
Casp6 inh = caspase-6 (human) enzyme inhibition | P55212 | AID 686996 | hit rate 0.53% among 350,000 | inhibition, % at 12.5 µM | purified caspase-6, Z-VEID-R110 cleavage fluorescence;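 active = mean inhibition across replicates at least about 35%, with every replicate also reaching that limit, limit read from the data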
Target sequence (P55212 24-179 limits assumed): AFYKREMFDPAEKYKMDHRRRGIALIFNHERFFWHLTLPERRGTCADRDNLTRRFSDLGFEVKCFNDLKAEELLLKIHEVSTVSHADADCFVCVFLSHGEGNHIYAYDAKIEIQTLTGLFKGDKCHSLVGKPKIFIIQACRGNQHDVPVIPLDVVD
Target sequence (P55212 194-293 limits assumed): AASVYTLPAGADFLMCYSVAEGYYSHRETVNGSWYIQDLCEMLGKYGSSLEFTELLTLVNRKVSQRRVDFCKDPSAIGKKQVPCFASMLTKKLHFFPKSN
NSD2 HMT inh = NSD2 (human) methyltransferase inhibition | AID 743445 | O96028 | inhibition, % at 12.5 µM | hit rate 0.54% among 310,000 | NSD2 peptide methylation, AlphaScreen, 120 min; in the data active = inhibition above about 50%
UHRF1 binding = UHRF1 methyl-DNA binding inhibition; Q96T88; UHRF1 binding to methylated oligo, TR-FRET; inhibition, % at 4.4 µM; hit rate 0.75% among 370,000; AID 687016; in the data active = inhibition above about 21%;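 note: UHRF1 SRA domain binding a hemimethylated CpG hairpin DNA probe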
MBD2 DNA inh = inhibitors of human MBD2 binding to methylated oligonucleotide | Q9UBB5 | TR-FRET | inhibition, % at 4.4 µM | hit rate 0.31% among 370,000 | AID 686964; in the data active = inhibition above about 13%
Target sequence (Q9UBB5 whole entry, looked up): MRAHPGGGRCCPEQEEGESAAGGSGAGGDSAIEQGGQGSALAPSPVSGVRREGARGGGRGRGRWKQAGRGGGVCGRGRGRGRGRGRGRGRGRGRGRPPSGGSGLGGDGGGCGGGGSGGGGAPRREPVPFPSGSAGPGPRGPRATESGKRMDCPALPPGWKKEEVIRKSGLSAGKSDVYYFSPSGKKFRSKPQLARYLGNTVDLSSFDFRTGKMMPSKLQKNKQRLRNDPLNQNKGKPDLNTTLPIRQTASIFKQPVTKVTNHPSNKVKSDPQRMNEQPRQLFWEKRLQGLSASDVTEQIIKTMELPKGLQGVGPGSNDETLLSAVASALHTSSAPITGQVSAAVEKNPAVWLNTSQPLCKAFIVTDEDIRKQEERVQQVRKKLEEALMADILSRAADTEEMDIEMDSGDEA
TDP2 inh = blocks human TDP2 phosphodiesterase activity. O95551. recombinant TDP2, T5PNP hydrolysis, p-nitrophenol absorbance 415 nm. inhibition, % at 12.8 µM. hit rate 0.34% among 370,000. AID 720702;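 active = inhibition above the mean of all tested compounds plus 3 SD, set per campaign, cut at about 25% in these data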
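Incubation: 2 h at 37 °C; Test system: recombinant human TDP2; Quantity: enzyme 120 nM; Read-out basis: percent inhibition; Medium: 50 mM Tris-HCl pH 7.5 with Mg2+, KCl, DTT, BSA; Repeats: single replicate; Compound: 12.8 µM single point, 1% DMSO; Signal: epi absorbance; Reagent: 5 mM T5PNP chromogenic substrate; Benchmarks: no-enzyme high, DMSO-plus-enzyme low.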
IN multimer up = counter-screen for LEDGF/p75 integration inhibitors: HIV-1 integrase multimerization activators. AID 1053131. activation, % at 7.7 µM. TR-FRET HIV-1 integrase multimerization, biochemical. hit rate 17% among 2,000. shares compounds with LEDGF integ inh; in the data active = activation above about 8.9%
TRFRET interf = optically interferes with TR-FRET readout in LEDGF counter-screen; shares compounds with LEDGF integ inh; TR-FRET optical interference counterscreen, HIV-1 IN multimerization; inhibition, % at 7.7 µM; 2,000 tested, under 10 active; AID 1053135;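 active = inhibition above the mean over all tested compounds plus 3 SD, which no compound reached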
LEDGF integ conf = LEDGF/p75-dependent HIV-1 integration inhibition, confirmation; hit rate 36% among 2,000; inhibition, % at 3.7 µM; shares compounds with LEDGF integ inh; TR-FRET LEDGF/p75-dependent HIV-1 integration, biochemical; AID 1053136; in the data active = inhibition above about 14%
Numbers stand for hits; - = inactive; . = no result given. Sampled rows, rich in hits. Any-hit rate of the full collection: about 1.8%.

SMILES | LEDGF integ inh | Casp6 inh | NSD2 HMT inh | UHRF1 binding | MBD2 DNA inh | TDP2 inh | IN multimer up | TRFRET interf | LEDGF integ conf
CO[C@@H]1CN(C)C(=O)c2ccc(NC(=O)C3CC3)cc2OC[C@@H](C)N(C(=O)C2CCCCC2)C[C@H]1C | . | - | . | . | . | . | . | . | .
O=C(Nc1ccccc1C(=O)N1CCN(c2cccc(Cl)c2)CC1)C1=CSCCO1 | 81 | - | - | - | - | - | - | - | -
COc1ccc(CCNC(=O)Cn2c(=O)oc3cc(Cl)ccc32)cc1OC | 34 | - | - | - | - | - | - | - | -
O=C(CCc1ccc(S(=O)(=O)N2CCOCC2)cc1)N/N=C/c1ccc(O)c(O)c1O | 17 | . | - | - | - | - | 18 | - | 27
CN(C)C(=O)C[C@@H]1C[C@@H]2c3cc(NC(=O)CC4CC4)ccc3O[C@@H]2[C@H](CO)O1 | . | - | . | . | . | . | . | . | .
COc1ccccc1N1C(=O)CC(Nc2ccc(N3CCOCC3)cc2)C1=O (stereo not drawn) | 15.3 | . | - | - | - | - | - | - | -
CC(C)C[C@H]1CN([C@@H](Cc2ccccc2)CN2CCC[C@H]2CN2C(=O)C(=O)NC[C@@H]2Cc2ccccc2)C(=O)C(=O)N1CC1CCCCCC1 | 20.7 | - | . | - | - | - | - | - | -
C[C@H](CO)N1C[C@H](C)[C@H](CN(C)C(=O)CC2CC2)Oc2cc(-c3cncnc3)ccc2S1(=O)=O | . | - | . | . | . | . | . | . | .
NNc1ccc([N+](=O)[O-])c2[nH][nH]c(=O)c12 | 18.9 | 94.2 | . | 39.7 | - | - | 34.9 | - | 44.0
Cc1ccc2c(c1)c(=O)c1c3n2CCN(C(=O)CCl)C3CC1 (stereo not drawn) | 14 | . | . | - | - | - | 15 | - | 49
OC(C#CCN1CCCCCC1)(c1ccccc1)c1cccnc1 (stereo not drawn) | - | - | - | - | - | - | . | . | .
CCn1c(C)cc(/C=C2\NC(=O)N(Cc3ccccc3)C2=O)c1C | 17 | . | - | - | - | - | - | - | -
Cc1c(Cl)cnc(NC(=O)COC(=O)C(NC(=O)c2ccco2)C(C)C)c1Cl (stereo not drawn) | - | . | - | - | - | - | . | . | .
CN(C(=O)c1ccccc1OCc1ccc(F)cc1)c1c(N)n(Cc2ccccc2)c(=O)[nH]c1=O | 55 | - | - | - | - | - | - | - | -
Cc1cc(C(=O)CN2c3cccc4cccc(c34)S2(=O)=O)c(C)n1C | 20.1 | - | - | - | - | - | - | - | -
COc1ccc(S(=O)(=O)N(C)C[C@H]2Oc3ccc(N(C)C)cc3C(=O)N([C@H](C)CO)C[C@H]2C)cc1 | . | - | . | . | . | . | . | . | .
O=c1cc(-c2ccc(O)cc2)oc2cc(O)c(C3OC(CO)C(O)C(O)C3O)c(O)c12 (stereo not drawn) | 20.9 | 37.1 | . | - | - | - | 30.0 | - | 48.0
COc1ccc(CN2CC(C(=O)NCCCN3CCCCCC3)CC2=O)cc1 (stereo not drawn) | - | . | - | - | - | - | . | . | .
S=c1[nH]nc(-c2ccccc2)n1/N=C/C=C/c1ccco1 | 13.9 | - | - | - | - | - | - | - | 16.1
O=C(c1cccc(NS(=O)(=O)c2ccccc2)c1)N1CCCC1 | - | - | - | - | - | - | . | . | .
CC(=O)Nc1ccc2c(COC(=O)CC3Sc4ccccc4NC3=O)cc(=O)oc2c1 (stereo not drawn) | 13.9 | - | - | - | - | - | 21.1 | - | 13.8
Cc1ccc(CNC(=O)OC2CC3CC2[C@H]2CCCCN2C3=O)cc1 (stereo partly drawn) | - | - | . | - | - | - | . | . | .
COCCN=c1scc(-c2ccco2)n1/N=C/c1ccc(O)c(O)c1O | 44.6 | - | 87.1 | - | - | - | 16.0 | - | 52.5
CCOC(=O)c1c2ccc(OCC(=O)NN)cc2n2ccccc12 | 23.0 | - | - | - | - | - | - | - | -
Oc1ccccc1/C=N/c1c(-c2ccco2)nc2ccccn12 | 20 | . | - | - | - | - | - | - | -
SMILES | LEDGF integ inh | Casp6 inh | NSD2 HMT inh | UHRF1 binding | MBD2 DNA inh | TDP2 inh | IN multimer up | TRFRET interf | LEDGF integ conf
Cc1ccc(NC(=O)CNCC2CCCCC2)cc1S(=O)(=O)N(C)C | 31.9 | - | . | - | - | - | - | - | -
O=C(Cc1cnn(-c2ccccc2)c1)c1ccc(O)c(O)c1O | 22.1 | . | . | - | - | - | 10.2 | - | 17.6
CC(C)NC(=O)N(C)C[C@H]1OCCCC[C@H](C)Oc2ccc(NC(=O)c3ccncc3)cc2C(=O)N([C@H](C)CO)C[C@@H]1C | . | - | . | . | . | . | . | . | .
Cc1cccc(N/N=C/c2ccc(O)c(O)c2O)c1 | 70 | - | - | - | - | - | 9.1 | - | 29
CCCCN(C(=O)c1ccccc1OCc1ccc(F)cc1)c1c(N)n(CCC)c(=O)[nH]c1=O | - | - | - | - | - | - | . | . | .
C[C@H](CO)N1C[C@H](C)[C@@H](CN(C)Cc2ccc(-c3ccccc3)cc2)Oc2ccc(N(C)C)cc2C1=O | . | - | . | . | . | . | . | . | .
CC(=O)Nc1ccc(OCc2cn(CC(=O)c3ccc(O)cc3)nn2)cc1 | 15.1 | . | . | - | - | - | - | - | -
CC(C)(C)c1cc(CCC(=O)NCCc2ccccn2)cc(C(C)(C)C)c1O | - | - | - | - | - | - | . | . | .
CN(C)c1ccc(NC2=C([N+](=O)[O-])CS(=O)(=O)C2)cc1 | 24.3 | . | . | - | - | - | - | - | -
CCNc1nc(NCC)n2c(SCC(=O)Nc3ccc(F)cc3)nnc2n1 | - | - | - | - | - | - | . | . | .
O=C(C1CCC1)N1CC2(C1)[C@H](c1ccccc1)[C@@H](CO)N2Cc1ccccc1F | . | - | . | . | . | . | . | . | .
CC=Cc1ccc2n(c1=O)C[C@H]1[C@H](CO)[C@@H](C(=O)NC3CCC3)[C@@H]2N1C(=O)c1ccccn1 (mixture of isomers) | . | - | . | . | . | . | . | . | .
CC(C)[C@H](NS(=O)(=O)c1ccc2c(c1)OCCO2)C(=O)OCC(=O)Nc1ccccc1Cl | - | - | - | - | - | - | . | . | .
Cc1[nH]c(=O)[nH]c1C(=O)CCCCC(=O)OCC(=O)Nc1ccccn1 | 82.0 | . | 142.2 | - | - | - | - | - | 80.7
CCCC(=O)Nc1ccc2c(c1)C(=O)N(C)C[C@H](OC)[C@H](C)CN(C(=O)CC1CC1)[C@H](C)CO2 | . | - | . | . | . | . | . | . | .
Nc1ccc2c(c1)C/C(=C/c1ccco1)C2=O | 49.2 | . | - | 68.6 | 24.5 | - | 18.9 | - | 24.7
COc1ccc(NC(=S)N(CCCN2CCCCC2)Cc2cccs2)cc1 | 86.8 | . | - | - | - | - | - | - | -
CN1C(=O)c2cc(NC(=O)C3CCCCC3)ccc2OC[C@H]2O[C@H](CC(=O)NCCc3ccncc3)CC[C@@H]21 | . | - | . | . | . | . | . | . | .
COC(=O)C1N2C(=O)[C@@H](NC(=O)COc3ccccc3)[C@H]2SC1(C)C (stereo partly drawn) | - | - | . | - | - | - | . | . | .
COc1ccc(CCNC(=O)Cc2cccs2)cc1OC | 22 | - | - | - | - | - | - | - | -
CN1CCN(C(=O)C[C@H]2C[C@H]3c4cc(NC(=O)C5CCOCC5)ccc4O[C@H]3[C@H](CO)O2)CC1 | . | - | . | . | . | . | . | . | .

Assay outcomes deposited in PubChem by several laboratories.
